In paper PMC2834294 (Chemistry & biology, 2010):

Experiments:
[1] = tested on: TRPML3; format: cell-based; settings: 10 µM compound; ELS 2 mM Na+, 150 mM K+
In short: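 Whole-cell recordings used HEK293 cells expressing TRPML3 with 100% series-resistance compensation. Pipette solution (mM): 140 CsCl, 10 HEPES, 3 ATP-Na, 1 BAPTA, 2 MgCl2; pH 7.2. Compound at 10 µM was perfused in endolymph-like solution (mM: 2 NaCl, 150 KCl, 0.25 CaCl2, 10 HEPES, 10 glucose; pH 7.4) or in standard bath. Inward current at −80 mV was normalized to capacitance.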

[2] = molecular target: T1, TRPML3 (Homo sapiens, UniProt Q8TDD5); assay: Whole-cell patch-clamp, HEK293 cells transiently transfected with TRPML3; format: cell-based; settings: for nA/pF (-80 mV) (TRPML3): current density at −80 mV, 10 µM in standard bath solution, mean ±SEM (n≥3); for average current density relative to constitutively active TRPML3 A419P: whole-cell, −80 mV
T1 sequence (Q8TDD5 1-553): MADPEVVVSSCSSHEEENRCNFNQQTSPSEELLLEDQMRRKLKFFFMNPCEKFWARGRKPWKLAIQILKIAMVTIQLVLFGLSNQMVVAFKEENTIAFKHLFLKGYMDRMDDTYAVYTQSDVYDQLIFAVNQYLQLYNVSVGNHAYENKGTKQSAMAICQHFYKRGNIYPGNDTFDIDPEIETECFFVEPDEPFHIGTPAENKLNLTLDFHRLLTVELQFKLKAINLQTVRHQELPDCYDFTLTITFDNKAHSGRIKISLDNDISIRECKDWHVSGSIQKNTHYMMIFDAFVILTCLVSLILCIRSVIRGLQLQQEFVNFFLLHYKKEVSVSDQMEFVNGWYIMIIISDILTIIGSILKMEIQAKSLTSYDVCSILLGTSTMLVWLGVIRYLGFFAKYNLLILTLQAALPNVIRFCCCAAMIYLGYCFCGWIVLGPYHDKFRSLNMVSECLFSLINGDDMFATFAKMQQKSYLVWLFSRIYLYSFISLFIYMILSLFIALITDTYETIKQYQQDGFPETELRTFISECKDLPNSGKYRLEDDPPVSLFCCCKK
In short: (§1)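 Whole-cell patch clamp was done on HEK293 cells 24 h after transient transfection with human TRPML3 or YFP; constitutively active TRPML3(A419P) cells served as positive control. Bath solution (mM): 138 NaCl, 5.4 KCl, 2 MgCl2, 2 CaCl2, 10 HEPES, 10 d-glucose; pH 7.4. Pipette solution (mM): 140 CsCl, 10 HEPES, 3 ATP-Na, 1 BAPTA, 2 MgCl2; pH 7.2. Compounds at 10 µM were perfused. Capacitance-normalized current at −80 mV is reported as mean ± SEM, n≥3.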

[3] = molecular target: T1, TRPML3; format: cell-based; settings: HEK293, read-out: Max % Activation (TRPML3)
In short: (§2)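 HEK293 lines stably expressed YFP-fused human TRPML3 or zebrafish TRPN1 (G418 0.8 mg/ml, twice subcloned) and were plated at 1,500 cells/well for 23 h at 37 °C. After Fluo-8 loading (1 h 37 °C, 30 min RT), a 5 s basal read and 120 s post-addition read were taken. Max/basal ratios were normalized to DMSO and carbachol (87 µM).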

[4] = molecular target: T1, TRPML3; assay: Fura-2 calcium imaging, HEK293 cells transiently expressing TRPML3; format: cell-based; settings: for ⊗F340/F380 (TRPML3): 10 µM compound, mean ±SEM (n≥3); for kinetics of intracellular calcium increase: TRPML3-transfected HEK293 cells
In short: (§3)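 HEK293 cells were transiently transfected (Genejammer) with the human channel construct or YFP control and measured 24 h later. Cells on glass coverslips were loaded with 4 µM fura-2-AM in bath solution (mM: 138 NaCl, 6 KCl, 2 MgCl2, 2 CaCl2, 10 HEPES, 5.5 D-glucose; pH 7.4). Compounds were applied at 10 µM and the F340/F380 ratio recorded. Values are mean ± SEM, n≥3.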

[5] = molecular target: danio rerio TRPN1 (Danio rerio, UniProt Q7T1G6); format: cell-based; settings: for Emax: HEK293, read-out: Max % Activation (Control); for activity against TRPN1: compounds tested from powders
In short: as §2

[6] = molecular target: T2, TRPML3 coexpressed with dynamin (Homo sapiens, UniProt Q8TDD5); assay: Calcium imaging, HEK293 cells coexpressing wild type dynamin with TRPML3; format: cell-based; settings: compared to control experiments
T2 sequence (Q8TDD5 1-553): T1 sequence (Q8TDD5 1-553)
In short: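 HEK293 cells were transiently cotransfected (Genejammer) with wild-type dynamin and TRPML3 and imaged 24 h later. Cells on glass coverslips were loaded with 4 µM fura-2-AM in bath solution (mM: 138 NaCl, 6 KCl, 2 MgCl2, 2 CaCl2, 10 HEPES, 5.5 D-glucose; pH 7.4). Responses to activators were compared with control transfections.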

[7] = tested on: YFP-expressing HEK293 cells; assay: Fura-2 calcium imaging, YFP-expressing HEK293 cells; format: cell-based; settings: mean ±SEM (n≥3)
In short: as §3

[8] = tested on: YFP-expressing HEK293 cells; assay: Whole-cell patch-clamp, YFP-expressing HEK293 cells; format: cell-based; settings: current density at −80 mV, mean ±SEM (n≥3)
In short: as §1

[9] = tested on: cochlear hair cells; assay: Recording from acutely isolated cochlear hair cells; format: cell-based, rat; settings: up-to 100 µM; in SBS, SN-2 also in ELS
[10] = molecular target: T3, TRPML2 (Homo sapiens, UniProt Q8IZK6); assay: Fura-2 calcium imaging, HEK293 cells expressing TRPML2; format: cell-based; settings: 10 µM
T3 sequence (Q8IZK6 1-566): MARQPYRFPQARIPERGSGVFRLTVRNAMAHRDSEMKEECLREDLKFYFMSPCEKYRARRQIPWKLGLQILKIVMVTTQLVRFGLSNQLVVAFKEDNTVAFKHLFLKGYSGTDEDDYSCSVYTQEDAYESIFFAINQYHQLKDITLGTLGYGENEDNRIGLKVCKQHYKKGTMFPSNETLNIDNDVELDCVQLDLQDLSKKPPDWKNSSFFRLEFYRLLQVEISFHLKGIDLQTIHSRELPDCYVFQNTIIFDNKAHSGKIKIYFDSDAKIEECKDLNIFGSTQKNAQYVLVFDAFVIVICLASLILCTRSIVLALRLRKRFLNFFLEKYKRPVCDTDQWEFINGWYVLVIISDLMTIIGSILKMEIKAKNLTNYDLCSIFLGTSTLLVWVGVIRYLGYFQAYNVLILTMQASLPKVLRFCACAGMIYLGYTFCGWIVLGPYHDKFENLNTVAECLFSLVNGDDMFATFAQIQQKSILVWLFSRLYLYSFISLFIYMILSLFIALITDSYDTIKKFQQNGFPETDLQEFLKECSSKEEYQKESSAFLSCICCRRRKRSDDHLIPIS
In short: as §3

[11] = molecular target: T4, TRPML3 coexpressed with TRPML1 (Homo sapiens, UniProt Q8TDD5); assay: Calcium imaging, HEK293 cells coexpressing TRPML3 with TRPML1; format: cell-based; settings: 10 µM
T4 sequence (Q8TDD5 1-553): T1 sequence (Q8TDD5 1-553)
In short: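 Human TRPML3 and TRPML1 were transiently coexpressed in HEK293 cells (Genejammer) and imaged 24 h post-transfection. Cells on glass coverslips were loaded with 4 μM fura-2-AM in bath solution (mM: 138 NaCl, 6 KCl, 2 MgCl₂, 2 CaCl₂, 10 HEPES, 5.5 D-glucose, pH 7.4) and read on a monochromator imaging system. Test compound was 10 μM. Mean ± SEM, n≥3 independent experiments, 20–30 cells each.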

Chain of danio rerio TRPN1 (Q7T1G6 1-1614): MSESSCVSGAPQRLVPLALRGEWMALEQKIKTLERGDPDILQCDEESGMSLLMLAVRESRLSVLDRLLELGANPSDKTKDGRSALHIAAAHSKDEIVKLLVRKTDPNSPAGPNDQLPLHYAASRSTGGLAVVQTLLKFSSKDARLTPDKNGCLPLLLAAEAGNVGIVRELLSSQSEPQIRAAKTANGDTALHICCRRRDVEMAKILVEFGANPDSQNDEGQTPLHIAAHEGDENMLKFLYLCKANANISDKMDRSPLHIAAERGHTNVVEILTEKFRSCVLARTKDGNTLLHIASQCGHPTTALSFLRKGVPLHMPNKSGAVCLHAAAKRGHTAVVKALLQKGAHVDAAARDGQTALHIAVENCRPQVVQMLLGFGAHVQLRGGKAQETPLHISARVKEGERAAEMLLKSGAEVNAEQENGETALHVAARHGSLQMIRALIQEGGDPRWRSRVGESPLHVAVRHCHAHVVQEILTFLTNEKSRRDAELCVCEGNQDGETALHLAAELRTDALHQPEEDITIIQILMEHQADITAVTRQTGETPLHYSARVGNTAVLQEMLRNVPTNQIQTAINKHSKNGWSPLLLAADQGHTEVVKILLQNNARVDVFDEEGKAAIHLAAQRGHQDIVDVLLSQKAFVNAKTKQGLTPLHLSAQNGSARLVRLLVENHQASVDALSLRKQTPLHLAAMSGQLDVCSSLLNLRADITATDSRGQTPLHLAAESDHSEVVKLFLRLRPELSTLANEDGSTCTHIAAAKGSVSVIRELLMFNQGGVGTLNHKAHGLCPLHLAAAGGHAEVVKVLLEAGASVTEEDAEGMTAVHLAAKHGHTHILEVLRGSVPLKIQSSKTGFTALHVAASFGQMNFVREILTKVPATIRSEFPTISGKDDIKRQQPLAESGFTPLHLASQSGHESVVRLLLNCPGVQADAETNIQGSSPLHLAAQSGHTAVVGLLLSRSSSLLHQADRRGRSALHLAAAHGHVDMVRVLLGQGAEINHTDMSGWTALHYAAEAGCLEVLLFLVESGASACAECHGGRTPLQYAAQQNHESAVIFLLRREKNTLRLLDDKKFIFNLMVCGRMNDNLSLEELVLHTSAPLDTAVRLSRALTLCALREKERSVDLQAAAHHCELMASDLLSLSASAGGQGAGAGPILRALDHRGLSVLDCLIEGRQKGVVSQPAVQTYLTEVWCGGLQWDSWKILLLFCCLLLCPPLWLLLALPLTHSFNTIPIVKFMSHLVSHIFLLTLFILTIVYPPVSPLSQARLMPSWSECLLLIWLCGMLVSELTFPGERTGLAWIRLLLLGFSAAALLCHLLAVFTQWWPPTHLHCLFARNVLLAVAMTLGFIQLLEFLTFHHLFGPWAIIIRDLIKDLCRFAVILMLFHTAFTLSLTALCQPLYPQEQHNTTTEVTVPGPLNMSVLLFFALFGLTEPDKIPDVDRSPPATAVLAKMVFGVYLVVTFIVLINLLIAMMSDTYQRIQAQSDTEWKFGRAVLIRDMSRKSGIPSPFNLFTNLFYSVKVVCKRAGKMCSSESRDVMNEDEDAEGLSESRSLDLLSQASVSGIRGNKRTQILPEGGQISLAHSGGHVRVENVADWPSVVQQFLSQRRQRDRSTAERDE

| Structure (SMILES) | increase in current densities, compound + ELS vs ELS alone or compound in SBS [1] [fold] | nA/pF (-80 mV) (TRPML3) [2] [nA/pF] | Emax [3] [%] | ⊗F340/F380 (TRPML3) [4] | EC50 [5] [µM] | Emax [5] [%] | response when wild type dynamin coexpressed with TRPML3 in HEK293 cells [6] | ⊗F340/F380 (Control) [7] | average current density relative to constitutively active TRPML3 A419P [2] | kinetics of intracellular calcium increase [4] | nA/pF (-80 mV) (Control) [8] [nA/pF] | activity against TRPN1 [5] | TRPML3 channel activity in cochlear hair cells [9] | response in HEK293 cells expressing TRPML2 [10] | calcium imaging response when TRPML1 was coexpressed with TRPML3 [11] |
| --- | --- | --- | --- | --- | --- | --- | --- | --- | --- | --- | --- | --- | --- | --- | --- |
| Cc1ccc(S(=O)(=O)Nc2ccccc2-c2ccccc2)cc1 [SF-24, 4-methyl-N-(2-phenylphenyl)benzenesulfonamide] | ≤ 10 | −0.02 ±0.01 | 86 ± 7 | 0.51 ±0.05 | > 29.9 | 2 | reduction in response | 0.016 ±0.023 |  |  |  |  |  |  |  |
| CC1=CC(C)(C)N(C(=O)CN2C(=O)c3ccccc3C2=O)c2ccccc21 [SF-51, 2-[2-oxo-2-(2,2,4-trimethylquinolin-1-yl)ethyl]isoindole-1,3-dione] |  | −0.41 ±0.10 | 175 ± 18 | 0.78 ±0.03 | > 29.9 | 47 ± 3 |  |  | Stronger responses | slowest kinetics | −0.016 ±0.008 | significant activity against TRPN1 |  |  |  |
| O=S(=O)(NC1CCCCC1N1CCOCC1)c1ccc(Cl)cc1 (centres unmarked) [SF-21, 4-chloro-N-(2-morpholin-4-ylcyclohexyl)benzenesulfonamide] |  | −0.55 ±0.08 | 200 ± 7 | 1.38 ±0.10 | 14.2 ± 2.03 | 61 ± 2 |  | 0.033 ±0.008 | Stronger responses | much more rapid increase than the other compounds |  | significant activity against TRPN1 | Neither compound at concentrations of up-to 100 µM, with or without endolymph-like extracellular solution, elicited TRPML3 channel activity | elicited responses | strong reduction of the calcium imaging responses |
| CCCC(=O)Oc1c(S(=O)(=O)c2ccc(C)cc2)c(C)nn1C(C)(C)C [SF-71, [2-tert-butyl-5-methyl-4-(4-methylphenyl)sulfonylpyrazol-3-yl] butanoate] |  | −0.08 ±0.02 | 85 ± 8 | 0.75 ±0.06 | > 29.9 | 2 ± 1 |  |  |  |  | −0.012 ±0.006 |  |  |  |  |
